{"source": "ChEMBL document CHEMBL1124954", "about": "“Atrial natriuretic peptide receptor modulators: effects of disubstituted quinazolines on receptor binding and in vitro biological activity” (J Med Chem, 1990)", "key": {"[1]": {"experiment": "In vitro binding affinity towards atrionatriuretic peptide receptor (ANP) using [125I]rANP as radioligand in bovine adrenal zonal glomerulosa membranes"}, "[2]": {"experiment": "In vitro binding affinity towards Atrionatriuretic peptide receptor (ANP) using [125I]rANP as radioligand in bovine adrenal zonal glomerulosa membranes"}, "[3]": {"experiment": "Percent increase in [125I]rANP binding at 20 uM concentration in bovine zona glomerulosa membranes", "assay_type": "cell membranes"}, "Rattus norvegicus [4]": {"species_on_record": "Rattus norvegicus", "experiment": "Inhibition of ACTH (1 nM)-stimulated aldosterone synthesis was determined in rat adrenal glomerulosa (control = 17.4+/-2.5)", "assay_type": "functional"}, "Rattus norvegicus [5]": {"species_on_record": "Rattus norvegicus", "experiment": "Inhibition of aldosterone synthesis was determined in rat adrenal glomerulosa per 2 hours at 10 uM concentration, in the absence of rANP (control = 1.8+/-0.5)", "assay_type": "functional"}, "[6]": {"experiment": "In vitro binding affinity towards atrionatriuretic peptide receptor (ANP) using [125I]rANP as radioligand in bovine adrenal zonal glomerulosa membranes; Not active at 20 uM"}, "Rattus norvegicus [7]": {"species_on_record": "Rattus norvegicus", "experiment": "Concentration for rANP inhibition of aldosterone synthesis was determined n rat adrenal glomerulosa", "assay_type": "functional", "outline": "(§1)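 Collagenase-dispersed male Sprague-Dawley rat adrenal glomerulosa cells were used at about 30,000 cells/mL in M199 with KCl 3.5 mM and BSA 2 mg/mL. They were incubated 2 h at 37 °C with ACTH 1 nM and rANP 10⁻¹⁰–10⁻⁸ M, plus compound or water vehicle. Aldosterone was measured by RIA. The EC50 came from a four-parameter logistic fit, compared by Student's t test, 10 experiments.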"}, "Rattus norvegicus [8]": {"species_on_record": "Rattus norvegicus", "experiment": "ACTH-stimulated aldosterone synthesis was determined in rat adrenal glomerulosa cell suspension (control = 8.5+/-0.9)", "assay_type": "functional"}, "Rattus norvegicus [9]": {"species_on_record": "Rattus norvegicus", "experiment": "Inhibition of aldosterone synthesis was determined in rat adrenal glomerulosa per 2 hours at 3 uM concentration, in the absence of rANP (control = 1+/-0.1)", "assay_type": "functional"}, "Rattus norvegicus [10]": {"species_on_record": "Rattus norvegicus", "experiment": "Concentration for rANP inhibition of aldosterone synthesis was determined in rat adrenal glomerulosa", "assay_type": "functional", "outline": "as §1"}}, "note": "The source made the active and inactive calls. The rule behind the calls is not given here."}
{"molecule": "CN(CCCN=C(N)N)c1nc(N2CCCC2)c2ccccc2n1", "values": [{"measurement": "SC50", "setting": "[1]", "value": 1.5, "unit": "µM"}]}
{"molecule": "O=C(c1ccco1)N1CCN(c2nc(N3CCCC3)c3ccccc3n2)CC1", "values": [{"measurement": "SC50", "setting": "[1]", "value": 7, "unit": "µM"}]}
{"molecule": "CCN(CC)c1nc(NCCN=C(N)N)c2ccccc2n1", "values": [{"measurement": "SC50", "setting": "[1]", "value": 2.4, "unit": "µM"}]}
{"molecule": "CC/N=C(/N)NCCNc1nc(N(CC)CC)nc2ccccc12", "values": [{"measurement": "SC50", "setting": "[1]", "value": 7.4, "unit": "µM"}]}
{"molecule": "COc1cc2nc(N3CCN(C(=O)c4ccco4)CC3)nc(N)c2cc1OC", "values": [{"measurement": "SC50", "setting": "[2]", "value": 25, "unit": "µM"}]}
{"molecule": "CCN(CC)c1nc(NCCCCN=C(N)N)c2ccccc2n1", "values": [{"measurement": "SC50", "setting": "[1]", "value": 2.2, "unit": "µM"}]}
{"molecule": "CCN(CC)c1nc(NCC/N=C(\\N)NC)c2ccccc2n1", "values": [{"measurement": "SC50", "setting": "[1]", "value": 4.5, "unit": "µM"}]}
{"molecule": "CC/N=C(/NC#N)NCCNc1nc(N(CC)CC)nc2ccccc12", "values": [{"measurement": "Increase", "setting": "[3]", "value": 12, "unit": "%"}]}
{"molecule": "CCN(CC)c1nc(OC)c2ccccc2n1", "values": [{"measurement": "Concentration", "setting": "Rattus norvegicus [4]", "value": 17.8, "unit": "ng/mL"}, {"measurement": "Concentration", "setting": "Rattus norvegicus [5]", "value": 1.4, "unit": "ng/mL"}, {"measurement": "SC50", "setting": "[6]", "value": "inactive"}, {"measurement": "EC50", "setting": "Rattus norvegicus [7]", "value": 0.18, "unit": "nM"}]}
{"molecule": "CCN(CC)c1nc(NCC/N=C(/NC)NC#N)c2ccccc2n1", "values": [{"measurement": "Increase", "setting": "[3]", "value": 25, "unit": "%"}]}
{"molecule": "CCN(CC)c1nc(NCCCN=C(N)N)c2ccccc2n1", "values": [{"measurement": "Concentration", "setting": "Rattus norvegicus [8]", "value": 7.7, "unit": "ng/mL"}, {"measurement": "Concentration", "setting": "Rattus norvegicus [9]", "value": 0.9, "unit": "ng/mL"}, {"measurement": "EC50", "setting": "Rattus norvegicus [10]", "value": 0.12, "unit": "nM"}, {"measurement": "SC50", "setting": "[1]", "value": 1.8, "unit": "µM"}]}
{"molecule": "CN(CCCNC(=O)c1ccco1)c1nc(N2CCCC2)c2ccccc2n1", "values": [{"measurement": "SC50", "setting": "[1]", "value": 5.6, "unit": "µM"}]}
{"molecule": "c1ccc2c(N3CCCC3)nc(N3CCNCC3)nc2c1", "values": [{"measurement": "SC50", "setting": "[1]", "value": 4.2, "unit": "µM"}]}
